Assay results published in ChEMBL document CHEMBL1165931, “Cytotoxic indole alkaloids from Melodinus tenuicaudatus” (J Nat Prod, 2010).

Columns and labels:
Format in all cases: functional, cell-based
[1] = test system: SMMC-7721; assay: Cytotoxicity against human SMMC7721 cells after 48 hrs by MTT assay
Method in brief: (§1)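 Cells grown in RPMI-1640 or DMEM with 10% FBS at 37 °C under 5% CO2. Adherent lines (A-549, MCF-7, SMMC-7721, SW480) were left to attach for 12 h before dosing; suspension HL-60 was seeded just before dosing at 1 × 10^5 cells/mL. Compounds were given in DMSO at 0.0625, 0.32, 1.6, 8 and 40 µmol, in triplicate, for 48 h. Read-out by MTT; cisplatin and vinorelbine were positive controls.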

[2] = test system: MCF7; assay: Cytotoxicity against human MCF7 cells after 48 hrs by MTT assay; method in brief: as §1
[3] = test system: A549; assay: Cytotoxicity against human A549 cells after 48 hrs by MTT assay; method in brief: as §1
[4] = test system: SW480; assay: Cytotoxicity against human SW480 cells after 48 hrs by MTT assay; method in brief: as §1
[5] = test system: HL-60; assay: Cytotoxicity against human HL60 cells after 48 hrs by MTT assay; method in brief: as §1

## CC[C@]12C=CCN3CCc4c(n(c5ccccc45)[C@@H](c4ccc5c(c4)[C@@]46CCN7CC=C[C@@]8(C[C@@H](C(=O)OC)[C@]4(N5)[C@@H]8C)[C@H]76)C1)[C@@H]32
[1]
  IC50: 3.2 µmol
[2]
  IC50: 2.9 µmol
[3]
  IC50: 4.8 µmol
[4]
  IC50: 1.4 µmol
[5]
  IC50: 1.1 µmol

## CC[C@]12C=CCN3CCc4c(n(c5ccccc45)[C@@H](OC)C1)[C@@H]32
[1]
  IC50: 22.1 µmol
[2]
  IC50: 29.3 µmol
[3]
  IC50: > 40 µmol
[4]
  IC50: 32.2 µmol
[5]
  IC50: 15.9 µmol

## CC[C@]12C=CCN3CC[C@]4(C(=C(C(=O)OC)C1)Nc1cc(OC)ccc14)[C@@H]32
[1]
  IC50: 13.1 µmol
[2]
  IC50: 2.1 µmol
[3]
  IC50: 12.8 µmol
[4]
  IC50: 12.7 µmol
[5]
  IC50: 0.2 µmol

## CC[C@]12C=CCN3CC[C@]4(C(=C(C(=O)OC)C1)Nc1cc5c(cc14)[C@@H]1[C@H](O5)[C@@H](O)[C@@]4(CC)CC(C(=O)OC)=C5Nc6ccccc6[C@@]56CCN1[C@@H]46)[C@@H]32 [MELODININE K]
[1]
  IC50: 3 µmol
[2]
  IC50: 2.7 µmol
[3]
  IC50: 5 µmol
[4]
  IC50: 5.7 µmol
[5]
  IC50: 0.1 µmol

## COC(=O)[C@@H]1C[C@@]23C=CCN4CC[C@@]5(c6ccccc6N[C@]15[C@@H]2C)[C@@H]43 [VINDOLININE]
[1]
  IC50: 20.7 µmol
[2]
  IC50: 21.9 µmol
[3]
  IC50: 26.3 µmol
[4]
  IC50: 15.2 µmol
[5]
  IC50: 6.8 µmol

## CCC1=C[C@@H]2CN(C1)Cc1c([nH]c3ccccc13)[C@@](C(=O)OC)(c1cc3c(cc1OC)N(C)[C@H]1[C@@](O)(C(=O)OC)[C@H](OC(C)=O)[C@]4(CC)C=CCN5CC[C@]31[C@@H]54)C2 [VINORELBINE]
[1]
  IC50: 4.7 µmol
[2]
  IC50: 17.2 µmol
[3]
  IC50: 26.1 µmol
[4]
  IC50: > 40 µmol
[5]
  IC50: < 0.06 µmol
